Laboratory results taken from ChEMBL document CHEMBL3399918, “In vitro radical scavenging and cytotoxic activities of novel hybrid selenocarbamates” (Bioorg Med Chem, 2015).

Experiments:
[1] = Antioxidant activity assessed as DPPH radical scavenging activity at 0.5 mg/ml after 180 mins; assay type: physicochemical; settings: 3 h
Summary of the method: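 Compounds in absolute ethanol, serially diluted from 1 mg/mL, mixed 1:1 with […] in ethanol. Final range 0.016–0.5 mg/mL, 6 concentrations. Incubated at 37 °C in the dark, with decolourisation followed at 517 nm at several time intervals. % scavenged = (A vehicle control − A sample)/A control × 100. Quadruplicate; mean ± SD.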

[2] = tested on: CCRF-CEM; experiment: Cytotoxicity against human CCRF-CEM cells after 72 hrs by MTT assay; assay type: functional
Summary of the method: (§1)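 CCRF-CEM, HT-29, PC-3 and HTB-54 cells grown in RPMI 1640 with 10% foetal calf serum, 2 mM L-glutamine, penicillin/streptomycin, 10 mM HEPES (pH 7.4). Five concentrations, 0.01–100 μM, 72 h at 37 °C, 5% CO2; MTT read-out. GI50, TGI and LC50 versus untreated controls; at least 3 independent experiments in quadruplicate.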

[3] = tested on: HT-29; experiment: Cytotoxicity against human HT-29 cells after 72 hrs by MTT assay; assay type: functional; settings: HT-29, 72 h; summary of the method: as §1
[4] = Cytotoxicity against human BEAS2B cells after 72 hrs by MTT assay; assay type: cell-based, BEAS-2B; settings: for GI50 at 72 h: BEAS2B cells; for LC50 / TGI: beas-2b, 72 h
Summary of the method: (§2)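 Non-malignant lines: 184B5 (normal breast) in Hams F-12/DMEM (50:50) with published supplements; BEAS-2B (bronchial epithelium) in Hams F-12/DMEM (50:50) with 10% foetal calf serum, 2 mM L-glutamine, penicillin/streptomycin. Compounds at five concentrations, 0.01–100 μM, 72 h, 37 °C, 5% CO2; MTT read-out. GI50, TGI, LC50 relative to untreated controls; ≥3 independent experiments in quadruplicate.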

[5] = tested on: MCF7; experiment: Cytotoxicity against human MCF7 cells after 72 hrs by MTT assay; assay type: functional; settings: MCF7, 72 h; for CC50: read-out: LC50 (the source's name)
Summary of the method: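 MCF-7 cells grown in EMEM with 10% foetal calf serum, 2 mM L-glutamine, 100 units/mL penicillin, 100 µg/mL streptomycin. Exposed to five concentrations between 0.01 and 100 μM for 72 h, 37 °C, humidified 5% CO2; MTT read-out. GI50, TGI, LC50 relative to untreated controls; ≥3 independent experiments in quadruplicate.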

[6] = Cytotoxicity against human 184B5 cells after 72 hrs by MTT assay; assay type: cell-based; settings: for GI50 at 72 h: 184B5 cells; for LC50 / TGI: 184b5, 72 h; summary of the method: as §2
[7] = Antioxidant activity assessed as ABTS radical scavenging activity at 0.1 mg/ml after 6 mins; assay type: physicochemical; settings: 0.1 h
Summary of the method: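 Diluted with 50% ethanol to A741 0.700 ± 0.02. A741 decrease read after 6 min against a 50% ethanol blank. % scavenged relative to a vehicle-plus-radical control. Quadruplicate.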

[8] = Antioxidant activity assessed as ABTS radical scavenging activity by measuring Trolox equivalent antioxidant capacity after 6 mins; assay type: physicochemical; settings: 0.1 h
Summary of the method: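 ABTS dissolved in deionized water at 1 mg/mL, oxidised to radical cation with potassium persulfate (2.45 mM final), kept overnight at room temperature in dark, then diluted with 50% ethanol to A741 = 0.700 ± 0.02. Compound (1 mg/mL ethanol stock) added 1:10 (0.1 mg/mL); A741 decrease read after 6 min against 50% ethanol blank. Trolox positive control; quadruplicate; TEAC from calibration curve.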

[9] = Cytotoxicity against human PC3 cells after 72 hrs by MTT assay; assay type: functional; settings: PC-3, 72 h; summary of the method: as §1
[10] = Cytotoxicity against human HTB-54 cells after 72 hrs by MTT assay; assay type: functional; settings: HTB-54, 72 h; for CC50: read-out: LC50 (the source's name); summary of the method: as §1

## N#C[Se]c1ccc(NC(=O)Oc2ccccc2)cc1
[1]
  inhibition (INH): 19.3%
[2]
  GI50: 22.9 µM
  LC50: 73.2 µM
  TGI: 48 µM
[3]
  GI50: 11.7 µM
  LC50: 71.7 µM
  TGI: 41.7 µM
[4]
  GI50 at 72 h: 8.9 µM
  LC50: 69.3 µM
  TGI: 38.2 µM
[5]
  GI50: 4 µM
  TGI: 35.9 µM
  CC50: 67.8 µM
[6]
  GI50 at 72 h: 0.4 µM
  LC50: 61.2 µM
  TGI: 22.7 µM
[7]
  inhibition (INH): > 25%
[8]
  Activity: 29 µg/µL
[9]
  GI50: 9.1 µM
  LC50 (concentration causing 50% net cell kill): 68 µM
  TGI: 37.5 µM
[10]
  GI50: 26.2 µM
  TGI: 50.2 µM
  CC50: 74.4 µM

## N#C[Se]c1ccc(NC(=O)OCc2ccccc2)cc1
[1]
  inhibition (INH): 3.7%
[2]
  GI50: 23.2 µM
  LC50: 73.7 µM
  TGI: 48.4 µM
[3]
  GI50: 13.3 µM
  LC50: 69.1 µM
  TGI: 41.2 µM
[4]
  GI50 at 72 h: 0.1 µM
  LC50: 66.6 µM
  TGI: 34.4 µM
[5]
  GI50: 8.7 µM
  TGI: 38.8 µM
  CC50: 68.9 µM
[6]
  GI50 at 72 h: 5 µM
  LC50: 60.7 µM
  TGI: 21.9 µM
[8]
  Activity: 6.74 µg/µL
[9]
  GI50: 3.7 µM
  LC50 (concentration causing 50% net cell kill): 62.5 µM
  TGI: 27.8 µM
[10]
  GI50: 27.6 µM
  TGI: 50.8 µM
  CC50: 74 µM

## CCCCCCOC(=O)Nc1ccc([Se][Se]c2ccc(NC(=O)OCCCCCC)cc2)cc1
[1]
  inhibition (INH): < 16%
[2]
  GI50: 6.2 µM
  LC50: 67.3 µM
  TGI: 34.4 µM
[3]
  GI50: 11 µM
  LC50: 74.2 µM
  TGI: 42.6 µM
[4]
  GI50 at 72 h: 0.01 µM
  LC50: 51.8 µM
  TGI: 6.9 µM
[5]
  GI50: 15.8 µM
  TGI: 52.9 µM
  CC50: 89.9 µM
[6]
  GI50 at 72 h: 4.6 µM
  LC50: 53.4 µM
  TGI: 9.8 µM
[9]
  GI50: 0.6 µM
  LC50 (concentration causing 50% net cell kill): 66.7 µM
  TGI: 25.7 µM
[10]
  GI50: 31 µM
  TGI: 54.3 µM
  CC50: 77.2 µM

## O=C(Nc1ccc([Se][Se]c2ccc(NC(=O)OCc3ccccc3)cc2)cc1)OCc1ccccc1
[1]
  inhibition (INH): 7.4%
[2]
  GI50: 6.4 µM
  LC50: 67.9 µM
  TGI: 34.6 µM
[3]
  GI50: 1.8 µM
  LC50: 69 µM
  TGI: 35.4 µM
[4]
  GI50 at 72 h: 0.01 µM
  LC50: 58.5 µM
  TGI: 17.3 µM
[5]
  GI50: 5.2 µM
  TGI: 38.6 µM
  CC50: 74.5 µM
[6]
  GI50 at 72 h: 0.1 µM
  LC50: 36.2 µM
  TGI: 5.8 µM
[9]
  GI50: 0.1 µM
  LC50 (concentration causing 50% net cell kill): 70.4 µM
  TGI: 33.5 µM
[10]
  GI50: 23.8 µM
  TGI: 50.9 µM
  CC50: 78 µM

## Cc1ccc(OC(=O)Nc2ccc([Se][Se]c3ccc(NC(=O)Oc4ccc(C)cc4)cc3)cc2)cc1
[1]
  inhibition (INH): > 50%
[2]
  GI50: 21.4 µM
  LC50: 75.6 µM
  TGI: 48.5 µM
[3]
  GI50: 7.9 µM
  LC50: 70.9 µM
  TGI: 39.4 µM
[4]
  GI50 at 72 h: 0.7 µM
  LC50: 61.8 µM
  TGI: 19.2 µM
[5]
  GI50: 6.9 µM
  TGI: 37.7 µM
  CC50: 74 µM
[6]
  GI50 at 72 h: 3.5 µM
  LC50: 37.2 µM
  TGI: 7.6 µM
[9]
  GI50: 4.4 µM
  LC50 (concentration causing 50% net cell kill): 64.8 µM
  TGI: 28.2 µM
[10]
  GI50: 24.9 µM
  TGI: 57 µM
  CC50: 89.1 µM
